# Screens from PubChem BioAssay.
# APP 5'UTR act – activates APP 5'UTR luciferase reporter | SH-SY5Y APP 5'UTR luciferase reporter, luminescence; zero percent = DMSO vehicle wells | activation, % at 2 µM | 190,000 tested, 1% active | AID 1276;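 active = activation above a set limit, based on mean plus 3 SD of controls, cut at about 140% in these data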
# STAT1 activator – increases IFN-gamma driven STAT1 reporter signal | activation (% of control), % at 5.5 µM | 200,000 tested, 2.6% active | NIH 3T3 STAT1-luciferase reporter, luminescence; 100% = IFN-gamma alone, no compound;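 active = activation above the screen-wide mean activation plus 3 SD, cut at about 130% in these data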;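 note: raw ratio to IFN-gamma control signal so 100% means no change and 0% no light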
# NF-kB neuron act – NF-kB expression increase, human neuronal cells; NF-kB reporter expression; hits give high values; fold change at 12.5 µM; 190,000 tested, 1.6% active; AID 1239; in the data active = fold change above about 3.3
# STAT3 inh – STAT3 signaling inhibition. inhibition, % at 5.5 µM. AID 862. U3A cells, IL-6 STAT3-luciferase reporter, luminescence; host cell line lacks STAT1. 190,000 tested, 0.89% active;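 active = inhibition above the mean inhibition across all screened compounds plus 3 SD, cut at about 44% in these data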;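 note: 0% = DMSO only wells and 100% = 100 µM nifuroxazide control wells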
# STAT3 act – activators of IL-6 induced STAT3 signaling | U3A cells, IL-6 STAT3-luciferase reporter, luminescence; 100% = signal with IL-6 EC80 alone | activation (% of control), % at 5.6 µM | 190,000 tested, 0.91% active;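 active = activation above the screen-wide mean of compound activation plus 3 SD, cut at about 130% in these data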;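 note: 0% = background luminescence of wells with medium and substrate only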
#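 Material: STAT3-luciferase reporter U3A cells. Controls: IL-6-treated wells, 100% activation. Read-out: % activation versus median of IL-6-stimulated wells. Probe or stimulus: IL-6 stimulus at 33 ng/mL final. Timing: compound 1 h, then IL-6 6 h at 37 °C. Signal: reporter luminescence signal.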
# STAT1 blocker – STAT1 signaling inhibition | 200,000 tested, 0.35% active | NIH 3T3 STAT1-luciferase reporter, IFN-gamma, luminescence | inhibition, % at 5.5 µM | AID 920;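 active = inhibition above a set limit, the mean inhibition across all tested compounds plus 3 SD, cut at about 34% in these data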;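 note: 0% = IFN-gamma with DMSO and 100% = IFN-gamma with 300 µM nifuroxazide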
# Numbers without * were called inactive; x = no result given. Shown are actives, neighbours in structure and some others; about 4.9% of the full set was active somewhere.
SMILES,APP 5'UTR act,STAT1 activator,NF-kB neuron act,STAT3 inh,STAT3 act,STAT1 blocker
CN(C)C(CNC(=O)c1ccc(S(=O)(=O)N(C)C)cc1)Cc1ccccc1 (configuration not stated),14,89,1.2,11,93,9
Cc1cccnc1NC(=O)Cn1nc([N+](=O)[O-])cc1C,-14,99,1.2,7,100,-1
C/C(N)=C(/C#N)C(=O)CSc1nc2ccc(C)cc2[nH]1,141*,150*,4.3*,-17,118,-52
Cc1nn(C(=O)c2ccco2)c(C)c1Br,3,97,1.2,4,97,3
COC(=O)c1cc(-c2ccc(OC)cc2)n[nH]1,40,116,1.1,3,97,-17
Fc1ccc(-c2ccc(Nc3cccc(F)c3)nn2)cc1,56,144*,1.7,17,91,-50
Cc1ccc2nc(NC(=O)c3ccc4ncsc4c3)sc2c1,172*,147*,4.1*,1,104,-53
O=c1c(-c2ccc3c(c2)OCCO3)coc2cc(OC3OC(CO)C(O)C(O)C3O)ccc12 (configuration not stated),159*,x,x,x,x,x
O=C(/C=C/c1ccnc2ccccc12)c1cccs1,183*,103,1,33,78,-4
O=C(CSC(=S)N1CCSCC1)c1ccc(Cl)cc1,151*,129*,5.2*,19,90,-31
CCC(=O)Nc1ccc2c(c1)C(=O)N(C)C2=O,15,99,1.1,10,90,1
CC(C)c1ccc(NC(=O)NN2CCOCC2)cc1,86,146*,1.7,1,107,-53
C#CCOCCOCCOCCNc1nc(N2CCN(C(=O)[C@H](CCCCN)n3cc([C@@H](N)C(C)CC)nn3)CC2)nc(N2CCN(C(=O)[C@H](CCCCN)n3cc([C@@H](N)CC(C)C)nn3)CC2)n1 (some centres not stated),-10,105,0.94,x,x,-3
O=C1/C(=C\c2ccc([N+](=O)[O-])cc2)CCc2ccccc21,136*,100,1.3,-1,105,0
CC(C)C(=O)Nc1ccc(NC(=O)c2ccccc2Cl)nc1,33,132*,1.9,-10,111,-36
CCN1CCN(c2ncnc3c2cnn3-c2ccccc2)CC1,34,117,1.8,14,96,-19
c1cnc(N2CCN(Cc3c[nH]c4ccccc34)CC2)nc1,5,98,1.1,-13,116,2
O=C1OC(c2ccc(Br)cc2)=N/C1=C\N1CCCCC1,6,138*,2,7,99,-41
COCCNC(=S)N/N=C(\C)c1ccccc1O,-79,102,15*,2,103,-2
COC(=O)c1ccccc1NC(=O)CSc1nc(C)cc(C)n1,0,99,0.89,9,97,1
Cc1cccc2c(=O)c(C(=O)NCc3cccs3)c[nH]c12,5,136*,x,3,101,-35
CC(C)(C)c1ccc(C(=O)Nc2cccc([N+](=O)[O-])c2)cc1,137*,135*,7.6*,-4,102,-34
COc1ccc2sc(NC(C)=O)nc2c1,103,136*,2.4,11,92,-39
CC(=O)Nc1ccc2nc(C3CC3)n(Cc3ccc(Cl)cc3)c(=O)c2c1,106,146*,2.2,-10,109,-52
CCOc1ccc(NC(=O)CCC(=O)NNC(=O)c2ccco2)cc1,3,104,1,-11,111,-4
SMILES,APP 5'UTR act,STAT1 activator,NF-kB neuron act,STAT3 inh,STAT3 act,STAT1 blocker
Cc1ccc(-c2nn(CC(=O)N(C)C)c(=O)c3ccccc23)cc1S(=O)(=O)N(C)C,-8,97,0.97,1,104,3
Cc1ccc(OCC(=O)O/N=C(\N)c2ccccn2)cc1,101,144*,2.5,-3,112,-47
Cc1cccc(OCCn2c(=O)sc3ccccc32)c1,87,136*,3,2,100,-38
O=C(COc1ccccc1[N+](=O)[O-])Nc1ccc2c(c1)OCO2,106,150*,x,2,103,-54
Cc1ccc2nc(SCC(=O)c3c(N)n(C)c(=O)n(C)c3=O)[nH]c2c1,3,94,0.89,8,94,6
CC1CCc2nc(NC(=O)Cc3cccs3)sc2C1 (configuration not stated),105,143*,4.3*,-2,105,-46
O=C(N/N=C/c1ccccn1)c1ccco1,-1,106,2.5,2,105,-7
COc1ccc(/C(C)=N/NC(=O)c2sccc2-n2cccc2)cc1,8,103,1.3,19,86,-4
CCOC(=O)c1c(C)nc(-c2ccccc2)nc1N,123,148*,4*,-57,152*,-53
CSc1ccc(/C=N/NC(=O)CNc2cccc3ccccc23)cc1,9,101,1.1,-25,121,-1
COc1ccc(/C(N)=N/OC(=O)c2ccco2)cc1,182*,50,0.96,57*,56,53*
NC(=O)C1(N2CCCCC2)CCN(C(=S)Nc2cccc(Cl)c2)CC1,12,87,0.95,17,88,15
Cc1cc(=O)n2[nH]c(-c3ccc(C(C)(C)C)cc3)cc2n1,16,106,5.1*,7,92,-6
O=C(O)/C=C/c1cnc2ccccc2n1,-3,96,1.4,-1,108,4
O=C(N/N=C/c1ccc([N+](=O)[O-])o1)C1CC1,-3,101,0.84,7,95,0
O=C(NCc1ccccn1)Nc1cccc(NC(=O)NCc2ccccn2)c1,12,108,1.6,-6,109,-10
O=C(/C=C/c1ccccc1)c1ccc2c(c1)OCCCCO2,147*,140*,2.6,-10,112,-44
CCCn1cnc2cc(NC(=O)c3cccs3)ccc21,97,138*,x,-5,109,-45
COc1cccc(/C=N/Nc2ncnc(N)c2[N+](=O)[O-])c1OC,86,46,1.7,86*,28,59*
COc1ccc(CCNC(=O)C(=O)NCc2ccc(C)cc2)cc1OC,-20,95,0.88,-1,107,5
Cc1ccc(C(=O)COC(=O)c2ccc(Br)o2)cc1C,7,113,1.5,14,91,-14
CC(=O)c1sc(N/N=C\c2ccccc2O)nc1C,131,101,5.9*,-6,107,-3
CCOC(=O)C1CCCN(C(=S)Nc2cc(C)cc(C)c2)C1 (configuration not stated),3,96,1,4,97,5
Cn1nnnc1SCC(=O)Nc1nc2c(s1)CCCC2,111,143*,4*,-16,111,-46
O/C(=C\c1nc2ccccc2nc1/C=C(\O)c1ccccc1)c1ccccc1,83,134*,1.2,-39,145*,-39
